Series [1] has as its target Xanthine dehydrogenase/oxidase (Homo sapiens, UniProt P47989). Kind of series: Inhibition of xanthine oxidase activity assessed as uric acid formation pretreated for 15 mins before substrate addition measured after 5 mins. The settings on record: for inhibition (INH): 5 min.
Series [2] in a line: Antioxidant activity assessed as ABTS radical scavenging activity. In kind it is functional. In short, it runs like this: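 ABTS (7 mM in deionized water) was mixed with 2.45 mM potassium persulfate to form the radical cation. 180 µL of this solution was combined with 40 µL of sample, and absorbance was read at 630 nm. Vitamin E served as positive control. Mean ± s.e.m., n = 3.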

Series [3] can be described thus: Cytotoxicity against human NTUB1 cells after 72 hrs by MTT assay. The settings on record: NTUB1, 72 h. It is filed as functional, cell-based. In short, it runs like this: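 NTUB1 cells in RPMI 1640 with 10% FBS were seeded at 1 × 10³ cells/well and left overnight at 37 °C. They were then exposed to graded concentrations for 72 h. MTT was added; plates were spun, the medium removed and DMSO added, and absorbance read at 540 nm. Viability is the ratio to untreated control, and IC50 was taken from the curve. Mean ± S.D., n = 3.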

Series [4] can be described thus: Cell cycle arrest in human NTUB1 cells assessed as accumulation in subG1 phase at 60 uM after 24 hrs using propidium iodide by FACS analysis. It is filed as functional, cell-based. In short, it runs like this:
(§1)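 NTUB1 bladder carcinoma cells (3 × 10⁵ or 8 × 10⁵ per 10 cm dish) were exposed to 40 or 60 µM for 24 h. Cells were trypsinized, fixed in ice-cold methanol at −20 °C overnight, and stained with 50 µg/mL propidium iodide for 30 min at room temperature. DNA content was measured by flow cytometry, with the sub-G1 fraction taken as apoptosis. Three independent experiments.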

The subject of series [5] is NTUB1. Nature of the series: Induction of apoptosis in human NTUB1 cells assessed as increase in ROS level at 40 uM after 24 hrs by flow cytometry. It is filed as functional, cell-based. In short, it runs like this: (§2)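 NTUB1 cells in 6-well plates were treated for 24 h at 20 or 40 µM. Controls were 1 mM NAC and 10 µM cisplatin. 10 µM DCFH-DA was added 30 min before harvest; cells were then trypsinized and washed in PBS. DCF green fluorescence was read by flow cytometry through a 525 nm band-pass filter and expressed relative to control. Mean ± S.D., n = 3.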

Series [6] can be described thus: Cytotoxicity against human SV-HUC1 cells at 0.3 to 50 uM after 72 hrs by MTT assay. It is filed as cell-based. Particulars: sv-huc1, 72 h. The essentials:
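SV-HUC1 cells (SV40-immortalized human uroepithelium), grown in F12 with 10% FBS, were seeded at 1 × 10³ cells/well and left overnight. Graded concentrations were applied for 72 h at 37 °C. Read-out was MTT formazan dissolved in DMSO, absorbance at 540 nm. Viability is expressed relative to untreated control. Mean ± S.D., n = 3.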

Series [7] is described as follows: Antioxidant activity against oxide-induced pBR322 DNA damage at 300 uM by agarose gel electrophoresis. In kind it is functional. The essentials:
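Supercoiled pBR322 plasmid DNA (500 ng) in phosphate buffer pH 7.4, exposed for 20 min to superoxide generated by xanthine/xanthine oxidase, with or without test agent at 300 µM. SOD and quercetin were positive controls. Strand breaks were resolved by gel electrophoresis.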

Series [8] in a line: Induction of apoptosis in human NTUB1 cells assessed as increase in ROS level at 20 to 40 uM after 24 hrs by flow cytometry relative to control. In kind it is functional. In short, it runs like this:
as §2
For orientation: In flow cytometry, cells or beads pass a laser one at a time.

A short description of series [9]: Cell cycle arrest in human NTUB1 cells assessed as accumulation in subG1 phase at 40 uM after 24 hrs using propidium iodide by FACS analysis. It is filed as functional, cell-based. In short, it runs like this: as §1
Series [10] relates to NTUB1. Kind of series: Induction of apoptosis in human NTUB1 cells assessed as increase in ROS level at 20 uM after 24 hrs by flow cytometry. In kind it is functional, cell-based. In short, it runs like this:
as §2

The source made the active and inactive calls. The rule behind the calls is not given here.

Experimental findings from ChEMBL document CHEMBL1759938, “Antioxidant xanthone derivatives induce cell cycle arrest and apoptosis and enhance cell death induced by cisplatin in NTUB1 cells associated with ROS” (Eur J Med Chem, 2011) are described below.

By IC50 is commonly meant the point on the concentration scale where inhibition reaches its midpoint.

Sequence of Xanthine dehydrogenase/oxidase (P47989 whole entry): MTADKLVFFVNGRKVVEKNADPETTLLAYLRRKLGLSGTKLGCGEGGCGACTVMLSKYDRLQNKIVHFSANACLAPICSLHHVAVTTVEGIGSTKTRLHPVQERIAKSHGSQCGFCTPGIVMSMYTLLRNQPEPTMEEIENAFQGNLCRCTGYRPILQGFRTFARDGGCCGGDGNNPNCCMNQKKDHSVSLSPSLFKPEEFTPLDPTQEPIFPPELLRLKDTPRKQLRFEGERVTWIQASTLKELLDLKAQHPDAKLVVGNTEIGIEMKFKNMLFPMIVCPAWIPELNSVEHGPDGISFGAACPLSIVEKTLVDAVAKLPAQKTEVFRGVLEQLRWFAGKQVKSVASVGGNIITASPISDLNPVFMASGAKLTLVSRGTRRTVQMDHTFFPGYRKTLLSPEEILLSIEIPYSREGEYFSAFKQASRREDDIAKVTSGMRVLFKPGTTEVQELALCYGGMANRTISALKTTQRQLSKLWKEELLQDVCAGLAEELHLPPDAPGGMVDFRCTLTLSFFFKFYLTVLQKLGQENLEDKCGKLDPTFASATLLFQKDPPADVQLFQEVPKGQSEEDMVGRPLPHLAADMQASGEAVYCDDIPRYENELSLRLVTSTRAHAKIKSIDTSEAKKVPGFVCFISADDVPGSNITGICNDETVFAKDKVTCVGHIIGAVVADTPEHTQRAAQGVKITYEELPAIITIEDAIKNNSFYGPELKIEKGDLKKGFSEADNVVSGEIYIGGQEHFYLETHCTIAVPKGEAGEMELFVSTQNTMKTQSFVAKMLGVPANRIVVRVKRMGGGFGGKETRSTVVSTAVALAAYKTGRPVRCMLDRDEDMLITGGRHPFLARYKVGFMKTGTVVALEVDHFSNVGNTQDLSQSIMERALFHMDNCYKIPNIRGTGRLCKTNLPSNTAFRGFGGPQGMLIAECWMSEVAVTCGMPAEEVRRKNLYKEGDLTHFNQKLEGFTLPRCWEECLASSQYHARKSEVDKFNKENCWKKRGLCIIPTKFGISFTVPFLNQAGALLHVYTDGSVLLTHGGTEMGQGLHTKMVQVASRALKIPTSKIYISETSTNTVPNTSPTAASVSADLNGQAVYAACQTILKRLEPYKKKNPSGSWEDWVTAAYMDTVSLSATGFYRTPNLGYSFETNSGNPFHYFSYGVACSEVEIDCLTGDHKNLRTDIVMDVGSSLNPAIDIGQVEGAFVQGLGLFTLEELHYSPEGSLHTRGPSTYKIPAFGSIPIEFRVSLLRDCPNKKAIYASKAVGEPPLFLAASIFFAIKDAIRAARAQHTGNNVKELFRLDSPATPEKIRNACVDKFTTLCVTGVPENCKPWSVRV

As to `O=c1c2ccc(O)cc2oc2cc(OCCCN3CCCCC3)ccc12`, the results for the IC50 in [1], in series [2] (read-out: IC50) and in series [3] were 82.3 µM, 69.3 µM and 35.1 µM, respectively. Moreover, the “inhibition (INH)” value in series [1] is “Dose-dependent effect”. Further, the result (in series [4]; in the series with NTUB1 [5]; in series [7]) was Active. For the same compound, the Activity entry in series [6] is listed as “Non-toxic”; in [8], 250%.

In the case of `CN1CCN(CCCOc2ccc3c(=O)c4ccccc4oc3c2)CC1`, in [1], the half-inhibitory concentration (IC50) came to 47.3 µM and the “inhibition (INH)” value is “Dose-dependent effect”. Also, in [2] (read-out: IC50), the IC50 was determined as 152 µM. Also, the result in [7] was Active.

For the compound `O=c1c2ccc(O)cc2oc2cc(OCCCN3CCCC3)ccc12`, in series [1], the concentration for half-maximal inhibition (IC50) was determined as 68.8 µM and the “inhibition (INH)” value is reported as “Dose-dependent effect”. Also, in [2] (read-out: IC50), the IC50 is 88.8 µM. Further, the result in [7] was Active.

As to `O=c1c2ccc(O)cc2oc2cc(OCCCN3CCNCC3)ccc12`, in [1], the IC50 was found to be 91.9 µM and the “inhibition (INH)” value is given as “Dose-dependent effect”. For the same compound, the IC50 in series [2] (read-out: IC50) amounted to 65 µM.

On to `CCN(CC)CCCOc1ccc2c(=O)c3ccccc3oc2c1`, for which the IC50 was found to be 56.5 µM in series [1] and 84.9 µM in [2] (read-out: IC50). In series [1], the “inhibition (INH)” value was “Dose-dependent effect”. The result in series [7] was Active.

In the case of `CN1CCN(CCCOc2ccc3c(=O)c4ccc(O)cc4oc3c2)CC1`, in series [1], the IC50 was determined as 44.3 µM and the “inhibition (INH)” value is listed as “Dose-dependent effect”. For the same compound, the IC50 in series [2] (read-out: IC50) was 76.5 µM.

With `O=c1c2ccc(O)cc2oc2cc(OCCCNC3CCCCC3)ccc12`, in series [1], the IC50 came to 72.9 µM and the “inhibition (INH)” value is given as “Dose-dependent effect”. Moreover, the IC50 in series [2] (read-out: IC50) was 106 µM. In series [7], the result was Active.

Regarding `O=c1c2ccccc2oc2cc(OCCCN3CCCC3)ccc12`, in [1], the IC50 came to 65.5 µM and the “inhibition (INH)” value is “Dose-dependent effect”. Moreover, the IC50 entry in series [2] was “Not Active”. In addition, the outcome in [7] was Active.

Regarding `Oc1ncnc2[nH]ncc12` [ALLOPURINOL], the “inhibition (INH)” value in [1] is given as “Dose-dependent effect”.

For `CCN(CC)CCCOc1ccc2c(=O)c3ccc(O)cc3oc2c1`, in series [1], the IC50 was found to be 53.5 µM and the “inhibition (INH)” value is on record as “Dose-dependent effect”. Moreover, the IC50 in [2] (read-out: IC50) amounted to 80.5 µM.

`O=c1c2ccccc2oc2cc(OCCCN3CCCCC3)ccc12`: the IC50 was 37.8 µM in series [1], 90 µM in [2] (read-out: IC50) and 31.2 µM in [3]. Besides, the “inhibition (INH)” value in series [1] is listed as “Dose-dependent effect”. The result (in series [9]; in series [7]; in the series with NTUB1 [10]) was Active. For the same compound, the Activity in [8] is 250%.

Take `O=c1c2ccccc2oc2cc(OCCCN3CCNCC3)ccc12`: the concentration for half-maximal inhibition (IC50) turned out to be 109 µM in series [1] and 75.1 µM in series [2] (read-out: IC50). For the same compound, the “inhibition (INH)” value in series [1] is recorded as “Dose-dependent effect”. For the same compound, the result in series [7] was Active.

As for `O=c1c2ccc(O)cc2oc2cc(OCCCNC3CC3)ccc12`, in series [1], the IC50 turned out to be 63 µM and the “inhibition (INH)” value is “Dose-dependent effect”. Besides, the IC50 in series [2] (read-out: IC50) was found to be 108 µM. Also, in series [7], the outcome was Active.

VITAMIN E: the IC50 in [2] (read-out: IC50) was determined as 77.2 µM.
